From ChEMBL document CHEMBL3797061, “Characterizing the Covalent Targets of a Small Molecule Inhibitor of the Lysine Acetyltransferase P300” (ACS Med Chem Lett, 2016) come the findings set out here.

Molecules are shown by their SMILES. Activity calls are given as the source filed them. The calls are words filed in the database; no cut-off is given here.

As usually defined, the IC50 is the concentration that inhibits the measured activity by half.

One assay deals with Tubulin (Sus scrofa) (UniProt P02554+P02550). As to the kind of experiment: Inhibition of porcine brain tubulin polymerization assessed as decrease in rate of microtubule formation incubated up to 1 hr by fluorescence analysis. In outline: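 Porcine tubulin was preincubated with compound and polymerization was then followed by a fluorescence assay. Read-outs were the rate of microtubule formation and final polymer mass. CaCl2 served as the positive control for inhibition.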

In assay [1] the test system is HEK293. The assay is described as follows: Binding affinity to HEK293 proteomes incubated for 16 hrs using TAMRA-azide dye by SDS-PAGE based fluorescence analysis. Type of assay: cell-based. Conditions: Homo sapiens. In outline:
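HEK-293 cell lysate was incubated 16 h with alkyne probe (5–50 μM) and then conjugated to a fluorescent azide by Cu-catalysed [3+2] cycloaddition. Reactions were quenched in loading buffer without boiling. Proteins were resolved by SDS-PAGE and covalent labeling was imaged by in-gel fluorescence.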

The target of assay [2] is Tubulin alpha-1B chain (Homo sapiens) (UniProt P68363). As to the kind of experiment: Binding affinity to TUBA1B in HEK293 proteomes assessed as spectral count ratio at 20 uM incubated for 16 hrs by TAMRA biotin-azide dye based LC-MS/MS analysis relative to control. Summed up:
(§1)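 HEK-293 proteome labeled with alkyne probe, then enriched and identified by LC–MS/MS. Spectral counts compared with a no-probe control.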

Assay [3] deals with Tubulin alpha-1A chain (Homo sapiens) (UniProt Q71U36). As to the kind of experiment: Binding affinity to TUBA1A in HEK293 proteomes assessed as spectral count ratio at 20 uM incubated for 16 hrs by TAMRA biotin-azide dye based LC-MS/MS analysis relative to control. In outline: as §1
For assay [4], the target named is Tubulin alpha-1C chain (Homo sapiens) (UniProt Q9BQE3). The assay is described as follows: Binding affinity to TUBA1C in HEK293 proteomes assessed as spectral count ratio at 20 uM incubated for 16 hrs by TAMRA biotin-azide dye based LC-MS/MS analysis relative to control. Summed up: as §1
Assay [5] deals with Tubulin beta-5 chain (Homo sapiens) (UniProt P07437). As to the kind of experiment: Binding affinity to TUBB in HEK293 proteomes assessed as spectral count ratio at 20 uM incubated for 16 hrs by TAMRA biotin-azide dye based LC-MS/MS analysis relative to control. Summed up:
as §1

The target of assay [6] is Tubulin alpha-8 chain (Homo sapiens) (UniProt Q9NY65). The assay is described as follows: Binding affinity to TUBA8 in HEK293 proteomes assessed as spectral count ratio at 20 uM incubated for 16 hrs by TAMRA biotin-azide dye based LC-MS/MS analysis relative to control. In outline:
as §1

The target of assay [7] is Elongation factor 1-alpha 1 (Homo sapiens) (UniProt P68104). As to the kind of experiment: Binding affinity to EEF1A1 in HEK293 proteomes assessed as spectral count ratio at 20 uM incubated for 16 hrs by TAMRA biotin-azide dye based LC-MS/MS analysis relative to control. Summed up:
as §1

The target of assay [8] is Tubulin beta-2A chain (Homo sapiens) (UniProt Q13885). As to the kind of experiment: Binding affinity to TUBB2A in HEK293 proteomes assessed as spectral count ratio at 20 uM incubated for 16 hrs by TAMRA biotin-azide dye based LC-MS/MS analysis relative to control. In outline:
as §1

Assay [9] has as its target 60 kDa heat shock protein, mitochondrial (Homo sapiens) (UniProt P10809). The assay is described as follows: Binding affinity to HSPD1 in HEK293 proteomes assessed as spectral count ratio at 20 uM incubated for 16 hrs by TAMRA biotin-azide dye based LC-MS/MS analysis relative to control. In outline: as §1
The target in assay [10] is Tubulin beta-4A chain (Homo sapiens) (UniProt P04350). The assay is described as follows: Binding affinity to TUBB4A in HEK293 proteomes assessed as spectral count ratio at 20 uM incubated for 16 hrs by TAMRA biotin-azide dye based LC-MS/MS analysis relative to control. In outline:
as §1

The target of assay [11] is D-3-phosphoglycerate dehydrogenase (Homo sapiens) (UniProt O43175). As to the kind of experiment: Binding affinity to PHGDH in HEK293 proteomes at 20 uM incubated for 16 hrs by TAMRA biotin-azide dye based LC-MS/MS analysis. Format: cell-based. Summed up: as §1
Assay [12] has as its target Alpha-enolase (Homo sapiens) (UniProt P06733). As to the kind of experiment: Binding affinity to ENO1 in HEK293 proteomes assessed as spectral count ratio at 20 uM incubated for 16 hrs by TAMRA biotin-azide dye based LC-MS/MS analysis relative to control. Summed up: as §1
Assay [13] has as its target Heterogeneous nuclear ribonucleoprotein H (Homo sapiens) (UniProt P31943). As to the kind of experiment: Binding affinity to HNRNPH1 in HEK293 proteomes at 20 uM incubated for 16 hrs by TAMRA biotin-azide dye based LC-MS/MS analysis. Type of assay: cell-based. In outline:
as §1

In assay [14] the target is Eukaryotic initiation factor 4A-I (Homo sapiens) (UniProt P60842). As to the kind of experiment: Binding affinity to EIF4A1 in HEK293 proteomes assessed as spectral count ratio at 20 uM incubated for 16 hrs by TAMRA biotin-azide dye based LC-MS/MS analysis relative to control. Summed up: as §1
Assay [15] concerns the target Creatine kinase B-type (Homo sapiens) (UniProt P12277). As to the kind of experiment: Binding affinity to CKB in HEK293 proteomes assessed as spectral count ratio at 20 uM incubated for 16 hrs by TAMRA biotin-azide dye based LC-MS/MS analysis relative to control. Summed up:
as §1

Assay [16] concerns the target Pyruvate kinase PKM (Homo sapiens) (UniProt P14618). As to the kind of experiment: Binding affinity to PKM in HEK293 proteomes assessed as spectral count ratio at 20 uM incubated for 16 hrs by TAMRA biotin-azide dye based LC-MS/MS analysis relative to control. In outline: as §1
Assay [17] has as its target Heat shock protein HSP 90-beta (Homo sapiens) (UniProt P08238). As to the kind of experiment: Binding affinity to HSP90AB1 in HEK293 proteomes assessed as spectral count ratio at 20 uM incubated for 16 hrs by TAMRA biotin-azide dye based LC-MS/MS analysis relative to control. In outline:
as §1

Assay [18] has as its target Actin, cytoplasmic 1 (Homo sapiens) (UniProt P60709). As to the kind of experiment: Binding affinity to ACTB in HEK293 proteomes assessed as spectral count ratio at 20 uM incubated for 16 hrs by TAMRA biotin-azide dye based LC-MS/MS analysis relative to control. Summed up:
as §1

Assay [19] addresses Heat shock 70 kDa protein 1A/1B (Homo sapiens) (UniProt P0DMV8+P0DMV9). The assay is described as follows: Binding affinity to HSPA1A/HSPA1B in HEK293 proteomes assessed as spectral count ratio at 20 uM incubated for 16 hrs by TAMRA biotin-azide dye based LC-MS/MS analysis relative to control. Format: protein assay. In outline: as §1
Assay [20] concerns HEK293. The assay is described as follows: Binding affinity to HEK293 proteomes at 1 uM incubated for 16 hrs using TAMRA-azide dye by SDS-PAGE based fluorescence analysis in presence of iodoacetamide. Conditions: Homo sapiens. Format: cell-based. Summed up:
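Proteomes were preincubated with iodoacetamide before alkyne-probe treatment. Probe labeling then proceeded by click conjugation to a fluorescent azide, SDS-PAGE without boiling, and fluorescence imaging to test for cysteine-directed labeling.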

Assay [21] relates to HEK293. As to the kind of experiment: Binding affinity to HEK293 proteomes assessed as compound-Cysteine adduct formation at 1 uM incubated for 24 hrs by LC-MS/MS analysis. Type of assay: cell-based. Conditions: Homo sapiens.
The target in assay [22] is Histone acetyltransferase p300 (Homo sapiens, UniProt Q09472). The assay is described as follows: Inhibition of recombinant P300 catalytic domain (1284 to 1673 residues) (unknown origin) using FITC- histone H4 peptide (1 to 19 residues) as substrate by electrophoretic mobility shift assay.
Sequence of Histone acetyltransferase p300 (Q09472 whole entry, the tested form may be a part): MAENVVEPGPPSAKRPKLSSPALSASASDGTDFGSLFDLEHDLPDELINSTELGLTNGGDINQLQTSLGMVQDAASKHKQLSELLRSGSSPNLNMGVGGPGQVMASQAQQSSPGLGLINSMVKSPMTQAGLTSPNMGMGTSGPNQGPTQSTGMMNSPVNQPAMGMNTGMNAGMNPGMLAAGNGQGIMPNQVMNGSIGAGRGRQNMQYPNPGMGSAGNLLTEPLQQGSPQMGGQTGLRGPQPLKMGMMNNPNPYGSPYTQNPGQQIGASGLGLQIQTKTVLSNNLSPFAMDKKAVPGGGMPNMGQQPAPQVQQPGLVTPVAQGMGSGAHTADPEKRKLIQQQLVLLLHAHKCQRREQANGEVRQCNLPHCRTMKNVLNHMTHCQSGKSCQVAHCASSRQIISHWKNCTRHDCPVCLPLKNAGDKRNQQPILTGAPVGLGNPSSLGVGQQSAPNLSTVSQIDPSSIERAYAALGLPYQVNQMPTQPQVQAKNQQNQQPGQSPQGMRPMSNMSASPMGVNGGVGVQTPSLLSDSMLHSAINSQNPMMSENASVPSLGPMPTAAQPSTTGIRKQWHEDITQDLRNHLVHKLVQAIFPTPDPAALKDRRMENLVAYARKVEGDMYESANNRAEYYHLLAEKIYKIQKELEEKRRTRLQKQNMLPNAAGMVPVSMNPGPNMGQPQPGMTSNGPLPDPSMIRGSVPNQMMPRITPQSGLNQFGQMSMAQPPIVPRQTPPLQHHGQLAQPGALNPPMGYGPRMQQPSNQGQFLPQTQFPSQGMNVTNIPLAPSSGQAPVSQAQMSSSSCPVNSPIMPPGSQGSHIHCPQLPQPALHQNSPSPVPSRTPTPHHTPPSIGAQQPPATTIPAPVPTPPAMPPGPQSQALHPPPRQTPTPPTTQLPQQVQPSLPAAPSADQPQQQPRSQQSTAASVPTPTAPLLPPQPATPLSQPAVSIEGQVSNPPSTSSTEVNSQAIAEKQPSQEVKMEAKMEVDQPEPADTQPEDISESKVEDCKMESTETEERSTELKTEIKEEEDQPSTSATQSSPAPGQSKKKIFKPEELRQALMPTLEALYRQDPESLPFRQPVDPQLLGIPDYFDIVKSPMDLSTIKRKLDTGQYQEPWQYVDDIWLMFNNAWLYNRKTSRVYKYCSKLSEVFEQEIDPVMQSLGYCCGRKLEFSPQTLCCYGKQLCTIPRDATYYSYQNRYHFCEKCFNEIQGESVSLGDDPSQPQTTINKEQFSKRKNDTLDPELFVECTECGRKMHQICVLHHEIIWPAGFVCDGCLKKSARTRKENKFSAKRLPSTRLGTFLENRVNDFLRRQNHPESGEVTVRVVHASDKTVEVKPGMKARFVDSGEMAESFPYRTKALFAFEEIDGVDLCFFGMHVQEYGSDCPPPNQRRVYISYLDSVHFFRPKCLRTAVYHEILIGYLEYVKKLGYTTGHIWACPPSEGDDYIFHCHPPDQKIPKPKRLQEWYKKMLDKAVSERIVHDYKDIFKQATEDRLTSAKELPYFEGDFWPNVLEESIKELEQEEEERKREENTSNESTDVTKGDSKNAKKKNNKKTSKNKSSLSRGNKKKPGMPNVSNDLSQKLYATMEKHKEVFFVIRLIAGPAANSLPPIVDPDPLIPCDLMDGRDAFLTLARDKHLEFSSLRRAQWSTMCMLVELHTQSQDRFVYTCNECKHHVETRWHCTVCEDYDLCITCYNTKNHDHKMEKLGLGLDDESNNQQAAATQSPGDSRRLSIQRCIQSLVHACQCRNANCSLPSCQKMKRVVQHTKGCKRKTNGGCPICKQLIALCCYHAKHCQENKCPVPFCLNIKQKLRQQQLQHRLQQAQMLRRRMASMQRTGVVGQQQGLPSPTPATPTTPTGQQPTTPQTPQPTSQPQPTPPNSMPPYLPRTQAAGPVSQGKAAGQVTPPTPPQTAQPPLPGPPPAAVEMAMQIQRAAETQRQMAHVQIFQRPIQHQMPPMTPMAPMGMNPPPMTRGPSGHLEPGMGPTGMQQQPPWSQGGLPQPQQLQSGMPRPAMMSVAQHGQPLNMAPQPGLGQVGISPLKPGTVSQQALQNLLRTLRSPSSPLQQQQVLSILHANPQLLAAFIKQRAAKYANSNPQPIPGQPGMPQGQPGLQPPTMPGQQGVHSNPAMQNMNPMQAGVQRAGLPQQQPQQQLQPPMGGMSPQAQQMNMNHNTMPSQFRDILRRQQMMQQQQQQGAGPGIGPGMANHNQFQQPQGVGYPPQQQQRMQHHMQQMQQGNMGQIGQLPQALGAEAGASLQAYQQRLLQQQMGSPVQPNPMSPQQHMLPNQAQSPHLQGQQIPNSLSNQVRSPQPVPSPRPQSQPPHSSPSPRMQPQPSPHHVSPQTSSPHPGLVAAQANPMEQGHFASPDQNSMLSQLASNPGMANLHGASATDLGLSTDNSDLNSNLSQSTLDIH

Sequence of Tubulin beta-5 chain (Homo sapiens) (P07437 whole entry): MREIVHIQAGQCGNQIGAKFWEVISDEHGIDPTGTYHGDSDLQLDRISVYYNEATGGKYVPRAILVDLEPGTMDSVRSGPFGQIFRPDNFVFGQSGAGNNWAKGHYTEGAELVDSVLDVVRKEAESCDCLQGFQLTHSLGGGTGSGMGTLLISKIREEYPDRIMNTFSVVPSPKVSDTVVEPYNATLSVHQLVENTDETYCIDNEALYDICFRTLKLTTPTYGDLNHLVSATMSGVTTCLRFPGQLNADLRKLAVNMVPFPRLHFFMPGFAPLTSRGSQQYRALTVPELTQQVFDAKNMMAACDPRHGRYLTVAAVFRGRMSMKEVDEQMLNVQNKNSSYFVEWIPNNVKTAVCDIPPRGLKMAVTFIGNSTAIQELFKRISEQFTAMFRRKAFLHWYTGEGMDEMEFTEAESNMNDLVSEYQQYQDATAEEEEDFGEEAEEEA
Sequence of Pyruvate kinase PKM (Homo sapiens) (P14618 2-531 limits assumed): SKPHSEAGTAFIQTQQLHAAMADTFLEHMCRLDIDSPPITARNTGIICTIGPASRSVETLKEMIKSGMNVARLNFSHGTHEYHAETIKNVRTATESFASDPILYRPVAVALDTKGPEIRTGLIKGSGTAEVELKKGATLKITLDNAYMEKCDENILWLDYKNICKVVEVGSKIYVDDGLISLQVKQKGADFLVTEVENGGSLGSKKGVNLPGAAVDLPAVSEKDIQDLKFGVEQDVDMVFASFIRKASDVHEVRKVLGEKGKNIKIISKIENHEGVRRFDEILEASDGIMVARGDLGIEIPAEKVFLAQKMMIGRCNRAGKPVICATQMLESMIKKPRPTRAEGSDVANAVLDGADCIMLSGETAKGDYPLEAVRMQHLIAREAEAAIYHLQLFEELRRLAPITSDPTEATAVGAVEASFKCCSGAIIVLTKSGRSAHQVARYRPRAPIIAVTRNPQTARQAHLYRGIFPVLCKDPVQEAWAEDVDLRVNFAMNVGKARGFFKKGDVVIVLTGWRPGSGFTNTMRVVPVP
Sequence of Heat shock protein HSP 90-beta (Homo sapiens) (P08238 whole entry): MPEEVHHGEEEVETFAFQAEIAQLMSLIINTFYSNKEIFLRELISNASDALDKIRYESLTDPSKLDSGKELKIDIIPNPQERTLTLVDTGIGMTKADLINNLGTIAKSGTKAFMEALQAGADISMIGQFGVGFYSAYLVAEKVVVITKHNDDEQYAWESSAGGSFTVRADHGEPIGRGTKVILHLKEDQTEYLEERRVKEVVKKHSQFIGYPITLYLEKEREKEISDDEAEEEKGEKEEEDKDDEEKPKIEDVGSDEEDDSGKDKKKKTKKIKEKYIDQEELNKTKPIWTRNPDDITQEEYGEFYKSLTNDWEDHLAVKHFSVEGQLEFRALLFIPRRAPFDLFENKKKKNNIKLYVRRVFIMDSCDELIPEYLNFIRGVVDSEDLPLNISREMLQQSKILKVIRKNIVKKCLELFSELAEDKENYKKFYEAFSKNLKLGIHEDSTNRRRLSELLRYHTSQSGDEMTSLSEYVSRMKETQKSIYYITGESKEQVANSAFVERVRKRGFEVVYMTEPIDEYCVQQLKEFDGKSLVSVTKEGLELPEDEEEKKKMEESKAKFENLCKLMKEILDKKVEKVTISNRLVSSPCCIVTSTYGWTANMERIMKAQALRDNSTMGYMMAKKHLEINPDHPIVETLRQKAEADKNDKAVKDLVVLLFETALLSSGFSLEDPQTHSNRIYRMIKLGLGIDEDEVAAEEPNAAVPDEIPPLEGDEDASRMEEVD
Sequence of Heterogeneous nuclear ribonucleoprotein H (Homo sapiens) (P31943 whole entry): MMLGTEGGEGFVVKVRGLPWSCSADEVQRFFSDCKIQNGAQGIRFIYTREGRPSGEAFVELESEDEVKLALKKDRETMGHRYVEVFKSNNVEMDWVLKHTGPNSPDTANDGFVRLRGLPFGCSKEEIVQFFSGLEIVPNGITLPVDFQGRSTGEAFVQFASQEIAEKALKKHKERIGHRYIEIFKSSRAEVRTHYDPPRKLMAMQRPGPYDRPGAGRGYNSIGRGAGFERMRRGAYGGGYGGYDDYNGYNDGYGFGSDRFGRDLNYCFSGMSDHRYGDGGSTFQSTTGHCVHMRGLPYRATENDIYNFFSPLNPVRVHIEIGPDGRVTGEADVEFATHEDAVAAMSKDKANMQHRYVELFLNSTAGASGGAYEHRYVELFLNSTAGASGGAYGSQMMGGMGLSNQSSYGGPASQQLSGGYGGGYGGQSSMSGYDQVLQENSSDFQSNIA
Sequence of Tubulin alpha-1B chain (Homo sapiens) (P68363 whole entry, looked up): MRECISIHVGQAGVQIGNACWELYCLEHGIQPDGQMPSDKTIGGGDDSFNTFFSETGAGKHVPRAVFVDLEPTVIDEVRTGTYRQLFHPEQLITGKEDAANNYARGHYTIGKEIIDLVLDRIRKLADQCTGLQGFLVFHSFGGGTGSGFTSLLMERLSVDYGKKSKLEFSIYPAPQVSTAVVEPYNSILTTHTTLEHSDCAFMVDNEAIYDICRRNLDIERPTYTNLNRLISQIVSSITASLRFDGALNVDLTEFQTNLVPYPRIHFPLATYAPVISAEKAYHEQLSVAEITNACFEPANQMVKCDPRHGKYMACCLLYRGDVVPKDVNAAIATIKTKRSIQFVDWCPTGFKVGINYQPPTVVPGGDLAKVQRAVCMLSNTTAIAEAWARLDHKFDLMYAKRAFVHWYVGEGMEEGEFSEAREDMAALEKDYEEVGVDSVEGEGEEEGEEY
Sequence of Tubulin alpha-1A chain (Homo sapiens) (Q71U36 whole entry, looked up): as the sequence (P68363 whole entry, looked up) above, with S232G, S340T counted along it

In the case of `CC1=NN(c2ccc(C(=O)O)cc2)C(=O)/C1=C\c1ccc(-c2cc(C)c(C)cc2[N+](=O)[O-])o1`, on Tubulin (Sus scrofa), the inhibition entry was “Dose-dependent effect”.
As to `C#CCNC(=O)c1ccc(N2N=C(C)/C(=C/c3ccc(-c4cc(C)c(C)cc4[N+](=O)[O-])o3)C2=O)cc1`, the Activity entry with HEK293 [1] is “Dose-dependent effect”. In addition, the fold change (FC) in assay [2] came to 25; in assay [3], 25; in assay [4], 25; in [5] it was 36; in assay [6], 64; in [7] it was 12. Further, the fold change (FC) was 25 in [8]; 24 in assay [9]; 19 in assay [10]; 7 in assay [12]; 17 in assay [14]; 9 in [15]. Also, the fold change (FC) turned out to be 16 in [16], 16 in assay [17], 4 in assay [18] and 8 in assay [19]. In addition, the outcome (in assay [11]; in [13]; in the assay on HEK293 [21]) was Active. Also, the outcome with HEK293 [20] was inactive. Also, the IC50 in assay [22] was 14.1 µM.
